We go through twelve molecules from ChEMBL document CHEMBL1146504, “Resveratrol derivatives and their role as potassium channels modulators” (J Nat Prod, 2004).

Holding throughout (format): cell-based
Experiment [1] deals with F11. The experiment is described as follows: Blockade of delayed rectifier potassium channel in mouse rat hybrid F11 cells at 90 uM by whole-cell patch clamp technique. In outline:
(§1)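 F11 cells (mouse neuroblastoma N18TG-2 × rat DRG) grown in DMEM with 4.5 g/L glucose and 10% FCS at 37 °C, 5% CO2, and plated about 24 h before recording. Whole-cell clamp with compensated capacitance and series resistance. Pipette: K-aspartate 130 mM, EGTA 10 mM, MgATP 1 mM, pCa 7. Cells perfused with low-K physiologic solution; step to 60 mV from −60 mV holding; TEA-isolated current. Drug applied by perfusion, DMSO 1:2000 final.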
(Patch clamp records ionic current or voltage across a cell membrane.)

Experiment [2] deals with F11. Kind of experiment: Blockade of sodium channel in mouse rat hybrid F11 cells by whole-cell patch clamp technique. Summed up: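 F11 cells (mouse neuroblastoma N18TG-2 × rat DRG hybrid) grown in DMEM with 4.5 g/L glucose and 10% FCS at 37 °C, 5% CO2. Cells were plated and incubated about 24 h before whole-cell recording. Pipette solution was K-aspartate based at pCa 7 with 1 mM MgATP. Compounds came from 300 mM DMSO stocks, with DMSO at 1:2000 final, and were delivered by local perfusion. Capacitance and series resistance were compensated 85–95%.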

Experiment [3] concerns F11. The experiment is described as follows: Blockade of inward rectifier potassium channel in mouse rat hybrid F11 cells at 36 uM by whole-cell patch clamp technique.
The test system of experiment [4] is F11. The experiment is described as follows: Blockade of delayed rectifier potassium channel in mouse rat hybrid F11 cells at 36 uM by whole-cell patch clamp technique. In outline: as §1
Experiment [5] has as its system F11. Kind of experiment: Blockade of inward rectifier potassium channel in mouse rat hybrid F11 cells at 45 uM by whole-cell patch clamp technique.
For experiment [6], the system named is F11. The experiment is described as follows: Blockade of delayed rectifier potassium channel in mouse rat hybrid F11 cells at 45 uM by whole-cell patch clamp technique. In outline:
as §1

Activity calls are given as the source filed them. The calls are words filed in the database; no cut-off is given here.

`Oc1ccc(/C=C/c2cc(O)cc(O)c2)cc1`: the Activity in the experiment on F11 [1] came to 42.9%.
Turning to `COc1ccc(/C=C\c2cc(O)cc(O)c2)cc1`, in the experiment with F11 [2], the outcome was Active. The Activity with F11 [1] was 70.4%.
On to `COc1ccc(CCc2cc(O)cc(O)c2)cc1`, for which, in the experiment on F11 [2], the result was Active. In addition, the Activity with F11 [1] was 89.4%.
Regarding `COc1cc(O)cc(CCc2ccc(O)cc2)c1`, the Activity in the experiment on F11 [1] was 69%.
In the experiment with F11 [1], `Oc1cc(CCc2ccc(OCc3ccccc3)cc2)cc(OCc2ccccc2)c1` had an Activity of 50%.
Same read-out and setting: next, `Oc1ccc(CCc2cc(O)cc(OCc3ccccc3)c2)cc1`: 89%; `c1ccc(COc2ccc(CCc3cc(OCc4ccccc4)cc(OCc4ccccc4)c3)cc2)cc1`: 57%; `Oc1ccc(CCc2cc(O)cc(O)c2)cc1`: 52%.
Turning to `CC(C)=CCOc1cc(O)cc(CCc2ccc(O)cc2)c1`, the values for the Activity in the experiment on F11 [3] and in the experiment with F11 [4] were 53.7% and 55.5%, respectively.
As to `CC(C)=CCc1c(O)cc(CCc2ccc(O)cc2)cc1O`, the Activity in the experiment on F11 [5] worked out at 50.1%; with F11 [6], 74%.
In turn, `COc1ccc(CCc2cc(OC)cc(OC)c2)cc1` came in with an Activity in the experiment with F11 [1] of 38.6%.
Same read-out and setting: the result for `Oc1cc(O)cc(CCc2ccc(OCc3ccccc3)cc2)c1` reads 89%.
